Measurements from ChEMBL document CHEMBL4219092, “Design and synthesis of 1-(1-benzothiophen-7-yl)-1H-pyrazole, a novel series of G protein-coupled receptor 52 (GPR52) agonists” (Bioorg Med Chem, 2018).
In brackets after ≈: the same amount, converted by molar mass. Activity calls are given as the source filed them. The rule behind the calls is not given here.

Tests used:
[1] = target: T1, G-protein coupled receptor 52 (Homo sapiens, UniProt Q9Y2T5); assay: Agonist activity at human GPR52 expressed in CHO cells assessed as increase in cAMP level after 30 mins by AlphaScreen assay; format: functional, cell-based
T1 sequence (Q9Y2T5 whole entry): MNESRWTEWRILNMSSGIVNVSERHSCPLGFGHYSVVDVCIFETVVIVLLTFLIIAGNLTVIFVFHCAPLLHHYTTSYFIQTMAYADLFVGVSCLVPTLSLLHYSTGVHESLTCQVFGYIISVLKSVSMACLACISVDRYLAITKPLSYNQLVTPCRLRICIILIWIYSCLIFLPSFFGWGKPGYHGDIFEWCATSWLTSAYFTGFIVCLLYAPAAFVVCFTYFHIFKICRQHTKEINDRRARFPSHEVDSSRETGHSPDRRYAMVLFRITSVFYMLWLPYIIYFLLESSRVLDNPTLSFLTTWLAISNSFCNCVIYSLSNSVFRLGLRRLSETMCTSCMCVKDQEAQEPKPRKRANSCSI
Outline: (§1)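 CHO cells stably expressing human GPR52 (10,000 cells) were incubated with compound for 30 min at 37°C in HBSS with 5 mM HEPES pH 7.6, 0.5% BSA, 100 μM IBMX and 100 μM Ro20-1724. Anti-cAMP acceptor beads and biotinylated cAMP donor beads were then added, with overnight incubation at room temperature, and AlphaScreen was read. EC50 comes from mean curves (n=2-4) relative to the 50% response of 1 μM of a benzofuran reference agonist. Emax is expressed relative to that reference.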

[2] = Aqueous solubility of the compound at pH 6.8 by HPLC analysis; format: physicochemical
Outline: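 Compound from DMSO stock was added to aqueous buffer at pH 6.8 (JP 15th edition second disintegration fluid) and incubated. Precipitate was removed by filter-plate filtration, and the dissolved compound in the filtrate was quantified by HPLC.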

[3] = target: T1, G-protein coupled receptor 52; assay: Agonist activity at human GPR52 expressed in CHO cells assessed as increase in cAMP level after 30 mins by AlphaScreen assay relative to N-(2-hydroxyethyl)-3-[2-[3-(trifluoromethyl)benzyl]-1-benzofuran-4-yl]benzamide; format: functional, cell-based; outline: as §1
[4] = Cmax in ICR mouse at 0.1 mg/kg, iv and 1 mg/kg, po administered as cassette dose by LC-MS/MS analysis; format: ADME, organism-based; conditions: in vivo
Outline: (§2)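 Male ICR mice (n=3), cassette dosing at 0.1 mg/kg i.v. or 1 mg/kg p.o. Blood was collected and centrifuged to plasma. Plasma was deproteinized and centrifuged, and the supernatant was analysed by LC/MS/MS. AUC covers 0 to 8 h. Values are averages of 3 mice.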

[5] = Tmax in ICR mouse at 0.1 mg/kg, iv and 1 mg/kg, po administered as cassette dose by LC-MS/MS analysis; format: ADME, organism-based; conditions: in vivo; outline: as §2
[6] = AUC (0 to 8 hrs) in ICR mouse at 1 mg/kg, po administered as cassette dose by LC-MS/MS analysis; format: ADME, organism-based; set-up: time < 8 hr, dose 1 mg/kg, route oral; conditions: in vivo; outline: as §2
[7] = Total clearance in ICR mouse at 0.1 mg/kg, iv and 1 mg/kg, po administered as cassette dose by LC-MS/MS analysis; format: ADME, organism-based; conditions: in vivo; outline: as §2
[8] = Oral bioavailability in ICR mouse at 1 mg/kg administered as cassette dose by LC-MS/MS analysis; format: ADME, organism-based; conditions: in vivo; outline: as §2
[9] = tested on: MDR; assay: Substrate activity at MDR (unknown origin) assessed as efflux ratio; format: ADME; conditions: human, not told
[10] = Protein binding in mouse plasma at 1 uM; format: ADME, cell-free; conditions: read-out: PPB (converted)
[11] = tested on: Mus musculus; assay: Reversal of methamphetamine-induced hyperlocomotion in po dosed ICR mouse pretreated 60 mins post habituation followed by methamphetamine injection after 60 mins measured for 150 mins; format: functional, organism-based
Outline: (§3)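 Male ICR mice (7-8 weeks) were placed individually in locomotor monitors and habituated for 60 min. Drug was then given p.o. (test agent 10 or 30 mg/kg; haloperidol 0.3 mg/kg). Methamphetamine 2 mg/kg s.c. was injected 60 min later, and activity counts were recorded for 150 min after drug dosing. Data are mean ± S.E.M., n=6-7 per group, analysed by Williams' test against vehicle+MAP.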

[12] = tested on: Mus musculus; assay: Toxicity in ICR mouse assessed as sedation at 10 and 30 mg/kg, po measured over 60 mins; format: organism-based; conditions: in vivo, 1 h
[13] = tested on: Mus musculus; assay: Toxicity in ICR mouse assessed as general malaise at 10 and 30 mg/kg, po measured over 60 mins; format: organism-based; conditions: in vivo, 1 h
[14] = tested on: Mus musculus; assay: Reversal of methamphetamine-induced hyperlocomotion in ICR mouse at 0.3 mg/kg, po pretreated 60 mins post habituation followed by methamphetamine injection after 60 mins measured for 150 mins; format: functional, organism-based; outline: as §3

Structure (SMILES) | EC50 [1] [nM] | solubility [2] [µg/mL] | Emax [3] [%] | other results
COCCNC(=O)c1cnn(-c2cccc3cc(Cc4cccc(C(F)(F)F)c4)sc23)c1C | 62 | 1.3 (≈ 2.75 µM) | 84 | 
COCCNC(=O)c1c(C)nn(-c2cccc3cc(Cc4cccc(C(F)(F)F)c4)sc23)c1C | 17 | 2.9 (≈ 5.95 µM) | 104 | 
COCCNC(=O)c1cnn(-c2cccc3cc(Cc4cccc(C(F)(F)F)c4)sc23)c1 | 62 | < 0.08 | 81 | 
O=C(CCCN1CCC(O)(c2ccc(Cl)cc2)CC1)c1ccc(F)cc1 |  |  |  | Activity [14]: Active
COCCNC(=O)c1cn(-c2cccc3cc(Cc4cccc(C(F)(F)F)c4)sc23)nc1C | 9.6 | < 0.1 | 89 | 

Second part, led by results:

EC50 [1] [nM] | solubility [2] [µg/mL] | Emax [3] [%] | Structure (SMILES) | other results
5.2 | < 0.1 | 102 | Cc1nn(-c2cccc3cc(Cc4cccc(C(F)(F)F)c4)sc23)cc1C(=O)NCCO | 
21 | 21 (≈ 42.9 µM) | 103 | Cc1nn(-c2cccc3cc(Cc4cccc(C(F)(F)F)c4)sc23)c(CO)c1C(=O)NCCO | Cmax [4]: 83 ng/mL; Tmax [5]: 1.7 h; AUC(0-t) at 8 h [6]: 406 ng·h/mL; clearance [7]: 12.4 mL/min/kg; bioavailability [8]: 29.9%; efflux ratio [9]: 1.7; fraction unbound at 1 µM [10]: 0.02; Activity [11]: Dose-dependent effect; Activity [12]: Non-Toxic; Activity [13]: Non-Toxic
87 | < 0.09 | 73 | O=C(NCCO)c1cnn(-c2cccc3cc(Cc4cccc(C(F)(F)F)c4)sc23)c1 | 
146 | 18 (≈ 36.8 µM) | 96 | Cc1c(C(=O)NCCO)c(CO)nn1-c1cccc2cc(Cc3cccc(C(F)(F)F)c3)sc12 | 
45 | < 0.08 | 110 | Cn1nc(-c2cccc3cc(Cc4cccc(C(F)(F)F)c4)sc23)cc1C(=O)NCCO | 
15 | 12 (≈ 25.3 µM) | 110 | Cc1nn(-c2cccc3cc(Cc4cccc(C(F)(F)F)c4)sc23)c(C)c1C(=O)NCCO | 
